Data reported in ChEMBL document CHEMBL1153370, “New pyridazine derivatives: synthesis, chemistry and biological activity” (2009).

Assays:
Format in all cases: functional
Staphylococcus aureus [1] = experiment: Antibacterial activity Staphylococcus aureus ATCC 25923 after 24 hrs at 30 degC by agar diffusion technique
How it was run: (§1)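 Agar diffusion method. Bacteria were maintained on Mueller Hinton agar, and the agar medium was inoculated with each test organism. Plates were incubated 24 h at 30 °C, then the diameter of the inhibition zone was measured in mm and reported as the mean diameter.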

Micrococcus luteus [2] = experiment: Antibacterial activity Sarcina lutea ATCC 9341 after 24 hrs at 30 degC by agar diffusion technique; how it was run: as §1
Bacillus subtilis [3] = experiment: Antibacterial activity Bacillus subtilis after 24 hrs at 30 degC by agar diffusion technique; how it was run: as §1
Pseudomonas aeruginosa [4] = experiment: Antibacterial activity Pseudomonas aeruginosa after 24 hrs at 30 degC by agar diffusion technique; how it was run: as §1
Escherichia coli [5] = experiment: Antibacterial activity Escherichia coli ATCC 25922 after 24 hrs at 30 degC by agar diffusion technique; how it was run: as §1
Candida albicans = experiment: Antifungal activity Candida albicans ATCC 10231 after 48 hrs at 28 degC by agar diffusion technique
How it was run: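 Fungi were maintained on Mueller Hinton agar and tested by diffusion on agar seeded with the organism. After 48 h incubation at 28 °C, the inhibition zone diameter (mm, mean) was measured.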

Staphylococcus aureus [6] = experiment: Antibacterial activity Staphylococcus aureus ATCC 25923 at 30 ug/disk after 24 hrs at 30 degC by agar diffusion technique; details: ATCC 25923, 24 h, read-out: Diameter of inhibition zone; how it was run: as §1
Micrococcus luteus [7] = experiment: Antibacterial activity Sarcina lutea ATCC 9341 at 30 ug/disk after 24 hrs at 30 degC by agar diffusion technique; details: ATCC 9341, 24 h, read-out: Diameter of inhibition zone; how it was run: as §1
Bacillus subtilis [8] = experiment: Antibacterial activity Bacillus subtilis at 30 ug/disk after 24 hrs at 30 degC by agar diffusion technique; details: read-out: Diameter of inhibition zone; how it was run: as §1
Pseudomonas aeruginosa [9] = experiment: Antibacterial activity Pseudomonas aeruginosa at 30 ug/disk after 24 hrs at 30 degC by agar diffusion technique; details: read-out: Diameter of inhibition zone; how it was run: as §1
Escherichia coli [10] = experiment: Antibacterial activity Escherichia coli ATCC 25922 at 30 ug/disk after 24 hrs at 30 degC by agar diffusion technique; details: ATCC 25922, 24 h, read-out: Diameter of inhibition zone
How it was run: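 Agar diffusion method; organisms kept on Mueller Hinton agar, and agar media were inoculated with the test culture. Bacterial plates incubated 24 h at 30 °C, then diameter of the inhibition zone measured in mm (mean diameter).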

COC(=O)[C@H]1[C@H](C(=O)OC)[C@H](C(=O)c2ccc(Cl)cc2)N2N=CC=C[C@@H]12
Diameter of inhibition zone (Staphylococcus aureus [1]): 23 mm | Diameter of inhibition zone (Micrococcus luteus [2]): 54 mm | Diameter of inhibition zone (Bacillus subtilis [3]): 36 mm | Diameter of inhibition zone (Pseudomonas aeruginosa [4]): 15 mm | Diameter of inhibition zone (Escherichia coli [5]): 31 mm | Diameter of inhibition zone (Candida albicans): 27 mm

Cc1ccc(C(=O)[C@@H]2C[C@H](C#N)[C@@H]3C=CC=NN23)cc1
Diameter of inhibition zone (Staphylococcus aureus [1]): 46 mm | Diameter of inhibition zone (Micrococcus luteus [2]): 67 mm | Diameter of inhibition zone (Bacillus subtilis [3]): 39 mm | Diameter of inhibition zone (Pseudomonas aeruginosa [4]): 19 mm | Diameter of inhibition zone (Escherichia coli [5]): 23 mm | Diameter of inhibition zone (Candida albicans): 30 mm

COC(=O)c1c(C(=O)OC)c2cccnn2c1C(=O)c1ccc(F)cc1
Diameter of inhibition zone (Staphylococcus aureus [1]): 27 mm | Diameter of inhibition zone (Micrococcus luteus [2]): 52 mm | Diameter of inhibition zone (Bacillus subtilis [3]): 23 mm | Diameter of inhibition zone (Pseudomonas aeruginosa [4]): 15 mm | Diameter of inhibition zone (Escherichia coli [5]): 21 mm | Diameter of inhibition zone (Candida albicans): 21 mm

COC(=O)[C@H]1[C@H](C(=O)OC)[C@H](C(=O)c2ccc(C)cc2)N2N=CC=C[C@@H]12
Diameter of inhibition zone (Staphylococcus aureus [1]): 47 mm | Diameter of inhibition zone (Micrococcus luteus [2]): 59 mm | Diameter of inhibition zone (Bacillus subtilis [3]): 38 mm | Diameter of inhibition zone (Pseudomonas aeruginosa [4]): 17 mm | Diameter of inhibition zone (Escherichia coli [5]): 37 mm | Diameter of inhibition zone (Candida albicans): 29 mm

COC(=O)c1c(C(=O)OC)c2cccnn2c1C(=O)c1ccc(Cl)cc1
Diameter of inhibition zone (Staphylococcus aureus [1]): 30 mm | Diameter of inhibition zone (Micrococcus luteus [2]): 57 mm | Diameter of inhibition zone (Bacillus subtilis [3]): 26 mm | Diameter of inhibition zone (Pseudomonas aeruginosa [4]): 18 mm | Diameter of inhibition zone (Escherichia coli [5]): 31 mm | Diameter of inhibition zone (Candida albicans): 24 mm

COC(=O)c1c(C(=O)OC)c2cccnn2c1C(=O)c1ccc(C)cc1
Diameter of inhibition zone (Staphylococcus aureus [1]): 46 mm | Diameter of inhibition zone (Micrococcus luteus [2]): 65 mm | Diameter of inhibition zone (Bacillus subtilis [3]): 26 mm | Diameter of inhibition zone (Pseudomonas aeruginosa [4]): 19 mm | Diameter of inhibition zone (Escherichia coli [5]): 25 mm | Diameter of inhibition zone (Candida albicans): 29 mm

N#C[C@H]1C[C@@H](C(=O)c2ccc(F)cc2)N2N=CC=C[C@@H]12
Diameter of inhibition zone (Staphylococcus aureus [1]): 26 mm | Diameter of inhibition zone (Micrococcus luteus [2]): 50 mm | Diameter of inhibition zone (Bacillus subtilis [3]): 27 mm | Diameter of inhibition zone (Pseudomonas aeruginosa [4]): 14 mm | Diameter of inhibition zone (Escherichia coli [5]): 20 mm | Diameter of inhibition zone (Candida albicans): 23 mm

CCOC(=O)c1cc(C(=O)c2ccc(Cl)cc2)n2ncccc12
Diameter of inhibition zone (Staphylococcus aureus [1]): 25 mm | Diameter of inhibition zone (Micrococcus luteus [2]): 48 mm | Diameter of inhibition zone (Bacillus subtilis [3]): 25 mm | Diameter of inhibition zone (Pseudomonas aeruginosa [4]): 20 mm | Diameter of inhibition zone (Escherichia coli [5]): 33 mm | Diameter of inhibition zone (Candida albicans): 30 mm

COC(=O)[C@@H]1[C@H](C(=O)OC)[C@H](C(=O)c2ccc(F)cc2)N2N=CC=C[C@@H]12
Diameter of inhibition zone (Staphylococcus aureus [1]): 29 mm | Diameter of inhibition zone (Micrococcus luteus [2]): 60 mm | Diameter of inhibition zone (Bacillus subtilis [3]): 37 mm | Diameter of inhibition zone (Pseudomonas aeruginosa [4]): 18 mm | Diameter of inhibition zone (Escherichia coli [5]): 35 mm | Diameter of inhibition zone (Candida albicans): 24 mm

COC(=O)[C@@H]1[C@H](C(=O)OC)[C@H](C(=O)c2ccc(Cl)cc2)N2N=CC=C[C@@H]12
Diameter of inhibition zone (Staphylococcus aureus [1]): 33 mm | Diameter of inhibition zone (Micrococcus luteus [2]): 56 mm | Diameter of inhibition zone (Bacillus subtilis [3]): 39 mm | Diameter of inhibition zone (Pseudomonas aeruginosa [4]): 18 mm | Diameter of inhibition zone (Escherichia coli [5]): 32 mm | Diameter of inhibition zone (Candida albicans): 25 mm

O=C(C[n+]1ccccn1)c1ccc(Cl)cc1.[Br-]
Diameter of inhibition zone (Staphylococcus aureus [1]): 36 mm | Diameter of inhibition zone (Micrococcus luteus [2]): 57 mm | Diameter of inhibition zone (Bacillus subtilis [3]): 32 mm | Diameter of inhibition zone (Pseudomonas aeruginosa [4]): 20 mm | Diameter of inhibition zone (Escherichia coli [5]): 36 mm | Diameter of inhibition zone (Candida albicans): 29 mm

O=C(c1ccc(Cl)cc1)[C@H]1[C@@H]2C(=O)N(c3ccccc3)C(=O)[C@@H]2[C@@H]2C=CC=NN21
Diameter of inhibition zone (Staphylococcus aureus [1]): 28 mm | Diameter of inhibition zone (Micrococcus luteus [2]): 54 mm | Diameter of inhibition zone (Bacillus subtilis [3]): 28 mm | Diameter of inhibition zone (Pseudomonas aeruginosa [4]): 18 mm | Diameter of inhibition zone (Escherichia coli [5]): 28 mm | Diameter of inhibition zone (Candida albicans): 34 mm

Cc1ccc(C(=O)[C@H]2[C@@H]3C(=O)N(c4ccccc4)C(=O)[C@@H]3[C@@H]3C=CC=NN32)cc1
Diameter of inhibition zone (Staphylococcus aureus [1]): 31 mm | Diameter of inhibition zone (Micrococcus luteus [2]): 73 mm | Diameter of inhibition zone (Bacillus subtilis [3]): 37 mm | Diameter of inhibition zone (Pseudomonas aeruginosa [4]): 18 mm | Diameter of inhibition zone (Escherichia coli [5]): 24 mm | Diameter of inhibition zone (Candida albicans): 29 mm

CCOC(=O)c1cc(C(=O)c2ccc(F)cc2)n2ncccc12
Diameter of inhibition zone (Staphylococcus aureus [1]): 27 mm | Diameter of inhibition zone (Micrococcus luteus [2]): 48 mm | Diameter of inhibition zone (Bacillus subtilis [3]): 22 mm | Diameter of inhibition zone (Pseudomonas aeruginosa [4]): 20 mm | Diameter of inhibition zone (Escherichia coli [5]): 23 mm | Diameter of inhibition zone (Candida albicans): 22 mm

O=C(C[n+]1ccccn1)c1ccc(F)cc1.[Br-]
Diameter of inhibition zone (Staphylococcus aureus [1]): 38 mm | Diameter of inhibition zone (Micrococcus luteus [2]): 61 mm | Diameter of inhibition zone (Bacillus subtilis [3]): 31 mm | Diameter of inhibition zone (Pseudomonas aeruginosa [4]): 20 mm | Diameter of inhibition zone (Escherichia coli [5]): 31 mm | Diameter of inhibition zone (Candida albicans): 19 mm

N#C[C@H]1C[C@@H](C(=O)c2ccc(Cl)cc2)N2N=CC=C[C@@H]12
Diameter of inhibition zone (Staphylococcus aureus [1]): 30 mm | Diameter of inhibition zone (Micrococcus luteus [2]): 57 mm | Diameter of inhibition zone (Bacillus subtilis [3]): 29 mm | Diameter of inhibition zone (Pseudomonas aeruginosa [4]): 14 mm | Diameter of inhibition zone (Escherichia coli [5]): 28 mm | Diameter of inhibition zone (Candida albicans): 35 mm

COC(=O)[C@H]1[C@H](C(=O)OC)[C@H](C(=O)c2ccc(F)cc2)N2N=CC=C[C@@H]12
Diameter of inhibition zone (Staphylococcus aureus [1]): 29 mm | Diameter of inhibition zone (Micrococcus luteus [2]): 51 mm | Diameter of inhibition zone (Bacillus subtilis [3]): 35 mm | Diameter of inhibition zone (Pseudomonas aeruginosa [4]): 17 mm | Diameter of inhibition zone (Escherichia coli [5]): 35 mm | Diameter of inhibition zone (Candida albicans): 27 mm

CCOC(=O)c1cc(C(=O)c2ccc(C)cc2)n2ncccc12
Diameter of inhibition zone (Staphylococcus aureus [1]): 40 mm | Diameter of inhibition zone (Micrococcus luteus [2]): 56 mm | Diameter of inhibition zone (Bacillus subtilis [3]): 37 mm | Diameter of inhibition zone (Pseudomonas aeruginosa [4]): 18 mm | Diameter of inhibition zone (Escherichia coli [5]): 25 mm | Diameter of inhibition zone (Candida albicans): 28 mm

COC(=O)[C@@H]1[C@H](C(=O)OC)[C@H](C(=O)c2ccc(C)cc2)N2N=CC=C[C@@H]12
Diameter of inhibition zone (Staphylococcus aureus [1]): 41 mm | Diameter of inhibition zone (Micrococcus luteus [2]): 62 mm | Diameter of inhibition zone (Bacillus subtilis [3]): 39 mm | Diameter of inhibition zone (Pseudomonas aeruginosa [4]): 19 mm | Diameter of inhibition zone (Escherichia coli [5]): 37 mm | Diameter of inhibition zone (Candida albicans): 30 mm

O=C(c1ccc(F)cc1)[C@H]1[C@@H]2C(=O)N(c3ccccc3)C(=O)[C@@H]2[C@@H]2C=CC=NN21
Diameter of inhibition zone (Staphylococcus aureus [1]): 27 mm | Diameter of inhibition zone (Micrococcus luteus [2]): 63 mm | Diameter of inhibition zone (Bacillus subtilis [3]): 28 mm | Diameter of inhibition zone (Pseudomonas aeruginosa [4]): 16 mm | Diameter of inhibition zone (Escherichia coli [5]): 25 mm | Diameter of inhibition zone (Candida albicans): 25 mm

Cc1ccc(C(=O)C[n+]2ccccn2)cc1.[Br-]
Diameter of inhibition zone (Staphylococcus aureus [1]): 47 mm | Diameter of inhibition zone (Micrococcus luteus [2]): 81 mm | Diameter of inhibition zone (Bacillus subtilis [3]): 40 mm | Diameter of inhibition zone (Pseudomonas aeruginosa [4]): 20 mm | Diameter of inhibition zone (Escherichia coli [5]): 25 mm | Diameter of inhibition zone (Candida albicans): 27 mm

O=C(N[C@H](CO)[C@H](O)c1ccc([N+](=O)[O-])cc1)C(Cl)Cl [CHLORAMPHENICOL]
zone of inhibition at 30 µg/disc (Staphylococcus aureus [6]): 30 mm | zone of inhibition at 30 µg/disc (Micrococcus luteus [7]): 40 mm | zone of inhibition at 30 µg/disc (Bacillus subtilis [8]): 26 mm | zone of inhibition at 30 µg/disc (Pseudomonas aeruginosa [9]): 19 mm | zone of inhibition at 30 µg/disc (Escherichia coli [10]): 25 mm
